Measurements reported in ChEMBL document CHEMBL3259808, “Optimization of antitrypanosomatid agents: identification of nonmutagenic drug candidates with in vivo activity” (J Med Chem, 2014).
The source made the active and inactive calls. The calls are words filed in the database; no cut-off is given here.

What was measured:
Trypanosoma cruzi [1] = assay: Antitrypanosomal activity against Trypanosoma cruzi CL Brener infected in BALB/c mouse assessed as peak of maximum parasitemia at 192 umol/kg/day, po for 14 days administered in saline and tween 80 measured up to 60 days relative to control; type: functional
Procedure, shortened: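 Male BALB/c mice (30 days old, 25–30 g, SPF) were infected i.p. with 10³ blood trypomastigotes, n = 8/group. Daily oral gavage in saline/Tween 80 (4:1) ran for 14 days from day 6 post-infection; controls received vehicle only. Parasitemia was counted weekly in tail-vein blood by hemocytometer for 60 days, and survival was recorded.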

Trypanosoma cruzi [2] = assay: Antitrypanosomal activity against Trypanosoma cruzi CL Brener infected in BALB/c mouse assessed as mouse survival at 192 umol/kg/day, po for 14 days administered in saline and tween 80 measured up to 60 days relative to control; type: functional
Trypanosoma cruzi [3] = assay: Antitrypanosomal activity against Trypanosoma cruzi Tulahuen 2 epimastigotes assessed as growth inhibition after 5 days; type: functional, organism-based; settings: Trypanosoma cruzi, Tulahuen 2, 120 h
Procedure, shortened: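 Epimastigotes were grown axenically at 28 °C in BHI-tryptose with 5% FBS and seeded from a 5–7 day culture at 1 × 10⁶ cells/mL. Drug from a DMSO stock was added (final DMSO ≤0.4%; the control contained 0.4% DMSO). Duplicates were run. A600 was read at day 5, and % inhibition was calculated relative to day-0 and control readings. IC50 = concentration that halves the absorbance ratio.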

[4] = Selectivity index, ratio of IC50 for African green monkey Vero cells to IC50 for Trypanosoma cruzi Sylvio X-10 amastigotes; type: toxicity, cell-based; settings: read-out: Ratio IC50
Procedure, shortened: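 VERO cytotoxicity: cells exposed 48 h at 37 °C, 5% CO2 to serial dilutions from a maximum of 2000 μM (DMSO stocks; DMSO <0.1% control); growth inhibition read by MTT at 570 nm. Amastigote IC50: Sylvio X-10-infected VERO cells, five doses, infected cells counted among 300 (Giemsa), quadruplicate, three experiments, sigmoidal fit. SI = IC50 VERO / IC50 amastigote.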

Trypanosoma cruzi [5] = assay: Antitrypanosomal activity against Trypanosoma cruzi Sylvio X-10 amastigotes infected in African green monkey Vero cells assessed as eradication of amastigotes after 72 hrs by Giemsa staining-based assay; settings: Trypanosoma cruzi, Sylvio X-10, Vero, 72 h
[6] = Stability of the compound in aqueous solution assessed as compound remaining at 1 mM at pH 7.4 after 1 hr by TLC analysis; type: physicochemical; settings: aqueous solution, pH 7.4; read-out: Stability
Procedure, shortened: (§1)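 DMSO stocks diluted to final 1 mM in KCl·HCl pH 1.0, citrate pH 6.0, Tris·HCl pH 7.4 or borax·HCl pH 9.0 buffer. Incubated 1 h at 37 °C, then ethyl acetate extracts checked by TLC for decomposition products.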

Salmonella typhimurium [7] = assay: Mutagenic activity in Salmonella typhimurium TA1535 at 0.06 to 5 ug/plate by Ames test in presence of mouse liver S9 fraction; type: toxicity, organism-based; settings: salmonella enterica subsp. enterica serovar typhimurium
Procedure, shortened: (§2)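 Plate-incorporation Ames test on minimal glucose agar with 500 μL Aroclor-treated mouse liver S9 added. DMSO solutions were tested at five consecutive 3-fold dilutions from the highest non-toxic dose, in triplicate, with a DMSO negative control. Revertants were counted manually; a compound was scored mutagenic when revertants were at least twice the negative control for two or more consecutive doses.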

[8] = Stability of the compound in aqueous solution assessed as compound remaining at 1 mM at pH 1 after 1 hr by TLC analysis; type: physicochemical; settings: read-out: Stability; procedure, shortened: as §1
[9] = Stability of the compound in aqueous solution assessed as compound remaining at 1 mM at pH 9 after 1 hr by TLC analysis; type: physicochemical; settings: aqueous solution, pH 9; read-out: Stability; procedure, shortened: as §1
[10] = Stability of the compound in aqueous solution assessed as compound remaining at 1 mM at pH 6 after 1 hr by TLC analysis; type: physicochemical; settings: aqueous solution, pH 6; read-out: Stability; procedure, shortened: as §1
Trypanosoma cruzi [11] = assay: Antitrypanosomal activity against Trypanosoma cruzi Sylvio X-10 amastigotes infected in African green monkey Vero cells assessed as eradication of amastigotes at 5 uM after 5 days by optical microscopic analysis; type: functional, organism-based; settings: in the assay text read “after 72 hrs” for “after 5 days”
Procedure, shortened: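 VERO cells infected with Sylvio X-10 parasites were treated with 5 μM compound and examined by optic microscopy after 72 h of incubation for intracellular amastigotes and trypomastigotes.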

Salmonella typhimurium [12] = assay: Mutagenic activity in Salmonella typhimurium TA1537 at 0.06 to 5 ug/plate by Ames test; type: toxicity, organism-based; settings: salmonella enterica subsp. enterica serovar typhimurium
Procedure, shortened: (§3)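 Direct plate incubation on minimal glucose agar (Vogel-Bonner E). Compound toxicity to the bacteria was checked first. DMSO solutions were tested at five consecutive 3-fold dilutions, starting from the highest non-toxic dose, in triplicate, without metabolic activation. DMSO served as negative control. Revertants were counted manually; mutagenic = revertants at least double the negative control at two or more consecutive doses.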

Salmonella typhimurium [13] = assay: Mutagenic activity in Salmonella typhimurium TA100 at 0.06 to 5 ug/plate by Ames test in presence of mouse liver S9 fraction; type: toxicity, organism-based; settings: salmonella enterica subsp. enterica serovar typhimurium; procedure, shortened: as §2
Trypanosoma cruzi [14] = assay: Antitrypanosomal activity against Trypanosoma cruzi Sylvio X-10 amastigotes infected in African green monkey Vero cells assessed as eradication of amastigotes after 5 days by Giemsa staining-based assay; type: functional, organism-based; settings: Sylvio X-10, Vero, 120 h
Procedure, shortened: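 VERO cells in RPMI 1640 with 10% hiFCS were allowed to adhere for 24 h at 37 °C in 5% CO₂, then infected with tissue-derived trypomastigotes at 10:1. Free parasites were washed off after 24 h, and cultures were treated at five compound doses (text gives 72 h / 5 days). Cultures were methanol-fixed and Giemsa-stained, and infected cells were counted among 300. Quadruplicates were run in three independent experiments. IC50/IC90 were obtained by sigmoidal regression.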

Salmonella typhimurium [15] = assay: Mutagenic activity in Salmonella typhimurium TA102 at 0.06 to 5 ug/plate by Ames test; type: toxicity, organism-based; settings: salmonella enterica subsp. enterica serovar typhimurium; procedure, shortened: as §3
Salmonella typhimurium [16] = assay: Mutagenic activity in Salmonella typhimurium TA100 at 0.06 to 5 ug/plate by Ames test; type: toxicity, organism-based; settings: salmonella enterica subsp. enterica serovar typhimurium; procedure, shortened: as §3
[17] = Selectivity index, ratio of IC50 for human RBC to IC50 for Trypanosoma cruzi Sylvio X-10 amastigotes
Procedure, shortened: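 Hemolysis: washed human erythrocytes (2% w/v in PBS) incubated 24 h at 37 °C with compound at final 50, 100 and 200 μM. Ten replicates per concentration. Hemoglobin release read at 405 nm against water lysis as 100%; amphotericin B 1.5 μM was the positive control. SI = IC50 red cells / parasite IC50 (Sylvio X-10 amastigotes or Tulahuen 2 epimastigotes).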

Salmonella typhimurium [18] = assay: Mutagenic activity in Salmonella typhimurium TA98 at 3.1 to 250 ug/plate by Ames test in presence of mouse liver S9 fraction; type: toxicity, organism-based; settings: salmonella enterica subsp. enterica serovar typhimurium
Procedure, shortened: (§4)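 Ames plate-incorporation assay with S. typhimurium TA98 in Vogel-Bonner E minimal glucose agar. Toxicity toward the bacteria was checked first. DMSO solutions were run in triplicate at five consecutive third-dilutions, starting at the highest non-toxic dose. Positive controls were 4-nitro-o-phenylenediamine (20.0 μg/plate) and 2-aminofluorene (10.0 μg/plate); DMSO was the negative control. Revertants were counted manually. A compound was called mutagenic when revertants were at least twice the negative control at two or more consecutive doses.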

Trypanosoma cruzi [19] = assay: Antitrypanosomal activity against Trypanosoma cruzi Dm 28c epimastigotes assessed as growth inhibition after 5 days; type: functional, organism-based; settings: 120 h
Salmonella typhimurium [20] = assay: Mutagenic activity in Salmonella typhimurium TA102 at 0.06 to 5 ug/plate by Ames test in presence of mouse liver S9 fraction; type: toxicity, organism-based; settings: salmonella enterica subsp. enterica serovar typhimurium; procedure, shortened: as §2
Salmonella typhimurium [21] = assay: Mutagenic activity in Salmonella typhimurium TA98 at 3.1 to 250 ug/plate by Ames test; type: toxicity, organism-based; settings: salmonella enterica subsp. enterica serovar typhimurium; procedure, shortened: as §4
[22] = Stability of the compound in eumulgin HRE 40, sodium oleate, soya phosphatidylcholine, cholesterol, and phosphate buffer at pH 7.4 at 4 degC; type: physicochemical
Procedure, shortened: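 Storage stability of the compound in vehicle V2, a microemulsion of surfactant (Eumulgin HRE 40/sodium oleate/soya phosphatidylcholine, 10%), cholesterol oil phase (10%) and pH 7.4 phosphate buffer (80%), followed over 1 week at 4 °C.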

Salmonella typhimurium [23] = assay: Mutagenic activity in Salmonella typhimurium TA1537 at 0.06 to 5 ug/plate by Ames test in presence of mouse liver S9 fraction; type: toxicity, organism-based; settings: salmonella enterica subsp. enterica serovar typhimurium; procedure, shortened: as §2
[24] = Selectivity index, ratio of IC50 for mouse J774.1 cells to IC50 for Trypanosoma cruzi Sylvio X-10 amastigotes; type: toxicity; settings: read-out: Ratio IC50
Procedure, shortened: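 J774.1 macrophages grown in DMEM with 10% heat-inactivated FCS and allowed to attach 48 h, then exposed 48 h at 37 °C to 12.5–400.0 μM. Triplicates. MTT 0.1 mg/mL for 3 h, read at 560 nm; IC50 by linear regression against the solvent control. SI = IC50 J774.1 / parasite IC50 (Sylvio X-10 amastigotes or Tulahuen 2 epimastigotes, the latter measured by A600 growth inhibition at day 5).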

Salmonella typhimurium [25] = assay: Mutagenic activity in Salmonella typhimurium TA1535 at 0.06 to 5 ug/plate by Ames test; type: toxicity, organism-based; settings: salmonella enterica subsp. enterica serovar typhimurium; procedure, shortened: as §3

## O=C(Cn1ccnc1[N+](=O)[O-])NCc1ccccc1 [BENZNIDAZOLE]
Trypanosoma cruzi [1]
  Time: 42 days
Trypanosoma cruzi [2]
  survival at 192 µmol/kg: 100%
Trypanosoma cruzi [3]
  IC50: 7 µM
[4]
  selectivity ratio: 300
Trypanosoma cruzi [5]
  IC50: 3.3 µM

## Br.C=CCn1c(-c2ccccc2)cs\c1=N/N=C/C=C/c1ccco1.O
[6]
  remaining at 1 h, 1000 µM: > 95%
Salmonella typhimurium [7]
  Activity: Non-toxic
[8]
  remaining at 1 h, 1000 µM: 90%
Trypanosoma cruzi [3]
  IC50: 3.2 µM
[4]
  selectivity ratio: > 1000
[9]
  remaining at 1 h, 1000 µM: > 95%
[10]
  remaining at 1 h, 1000 µM: > 95%
Trypanosoma cruzi [11]
  Activity: Active
Salmonella typhimurium [12]
  Activity: Non-toxic
Salmonella typhimurium [13]
  Activity: Non-toxic
Trypanosoma cruzi [14]
  IC50: < 0.24 µM
Salmonella typhimurium [15]
  Activity: Non-toxic
Salmonella typhimurium [16]
  Activity: Non-toxic
[17]
  Ratio IC50: > 196
Salmonella typhimurium [18]
  Activity: Non-toxic
Trypanosoma cruzi [19]
  IC50: 4 µM
Salmonella typhimurium [20]
  Activity: Non-toxic
Salmonella typhimurium [21]
  Activity: Non-toxic
[22]
  Stability: Stable
Salmonella typhimurium [23]
  Activity: Non-toxic
[24]
  selectivity ratio: > 120
Salmonella typhimurium [25]
  Activity: Non-toxic
